Experimental data taken from ChEMBL document CHEMBL1944570, “Discovery of 4''-ether linked azithromycin-quinolone hybrid series: influence of the central linker on the antibacterial activity” (ACS Med Chem Lett, 2011).
Values after ≈ are worked out from the molar mass of the structure shown.

Columns and labels:
Type in all cases: functional
Staphylococcus aureus [1] = assay: Antibacterial activity against constitutive MLS resistant Staphylococcus aureus by agar microdilution method
How it was run: (§1)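 MIC by agar microdilution following NCCLS standards; strains drawn from the PLIVA Research Institute culture collection. MIC reported in μg/mL.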

Staphylococcus aureus [2] = assay: Antibacterial activity against Staphylococcus aureus with inducible resistance to MLS by agar microdilution method; how it was run: as §1
Streptococcus pneumoniae [3] = assay: Antibacterial activity against erythromycin-susceptible Streptococcus pneumoniae by agar microdilution method; how it was run: as §1
Streptococcus pyogenes [4] = assay: Antibacterial activity against Streptococcus pyogenes with inducible resistance to MLS by agar microdilution method; how it was run: as §1
Staphylococcus aureus [5] = assay: Antibacterial activity against efflux mediated macrolide resistant Staphylococcus aureus by agar microdilution method; how it was run: as §1
Streptococcus pyogenes [6] = assay: Antibacterial activity against efflux mediated macrolide resistant Streptococcus pyogenes by agar microdilution method; how it was run: as §1
Streptococcus pyogenes [7] = assay: Antibacterial activity against erythromycin-susceptible Streptococcus pyogenes by agar microdilution method; how it was run: as §1
Moraxella catarrhalis = assay: Antibacterial activity against Moraxella catarrhalis by agar microdilution method
How it was run: (§2)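 Agar microdilution MIC per NCCLS standards against strains from the Pliva Research Institute culture collection; values in µg/mL. Panel included erythromycin-susceptible strains and strains with inducible or constitutive MLS resistance.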

Haemophilus influenzae = assay: Antibacterial activity against Haemophilus influenzae B0529 by agar microdilution method; how it was run: as §2
Streptococcus pneumoniae [8] = assay: Antibacterial activity against efflux mediated macrolide resistant Streptococcus pneumoniae by agar microdilution method; how it was run: as §1
Staphylococcus aureus [9] = assay: Antibacterial activity against erythromycin-susceptible Staphylococcus aureus by agar microdilution method; how it was run: as §2
Staphylococcus aureus [10] = assay: Antibacterial activity against ciprofloxacin-resistant Staphylococcus aureus by agar microdilution method; how it was run: as §1
Streptococcus pyogenes [11] = assay: Antibacterial activity against constitutive MLS resistant Streptococcus pyogenes by agar microdilution method; how it was run: as §1
Streptococcus pneumoniae [12] = assay: Antibacterial activity against constitutive MLS resistant Streptococcus pneumoniae by agar microdilution method; how it was run: as §1

Row | Compound | MIC (Staphylococcus aureus [1]) [µg/mL] | MIC (Staphylococcus aureus [2]) [µg/mL] | MIC (Streptococcus pneumoniae [3]) [µg/mL] | MIC (Streptococcus pyogenes [4]) [µg/mL] | MIC (Staphylococcus aureus [5]) [µg/mL] | MIC (Streptococcus pyogenes [6]) [µg/mL] | MIC (Streptococcus pyogenes [7]) [µg/mL] | MIC (Moraxella catarrhalis) [µg/mL] | MIC (Haemophilus influenzae) [µg/mL] | MIC (Streptococcus pneumoniae [8]) [µg/mL] | MIC (Staphylococcus aureus [9]) [µg/mL] | MIC (Staphylococcus aureus [10]) [µg/mL] | MIC (Streptococcus pyogenes [11]) [µg/mL] | MIC (Streptococcus pneumoniae [12]) [µg/mL]
1 | CC[C@H]1OC(=O)[C@H](C)[C@@H](O[C@H]2C[C@@](C)(OC)[C@@H](OCCNCCNc3cc4c(=O)c(C(=O)O)cn(C5CC5)c4cc3Cl)[C@H](C)O2)[C@H](C)[C@@H](O[C@@H]2O[C@H](C)C[C@H](N(C)C)[C@H]2O)[C@](C)(O)C[C@@H](C)CN(C)[C@H](C)[C@@H](O)[C@]1(C)O | > 64 | 64 (≈ 58.4 µM) | ≤ 0.125 | 1 (≈ 0.912 µM) | 8 (≈ 7.29 µM) | 8 (≈ 7.29 µM) | ≤ 0.125 | 0.5 (≈ 0.456 µM) | 2 (≈ 1.82 µM) | 0.25 (≈ 0.228 µM) | 4 (≈ 3.65 µM) | ≥ 64 | 16 (≈ 14.6 µM) | 64 (≈ 58.4 µM)
2 | CC[C@H]1OC(=O)[C@H](C)[C@@H](O[C@H]2C[C@@](C)(OC)[C@@H](OCCNCCNc3cc4c(cc3F)c(=O)c(C(=O)O)cn4C3CC3)[C@H](C)O2)[C@H](C)[C@@H](O[C@@H]2O[C@H](C)C[C@H](N(C)C)[C@H]2O)[C@](C)(O)C[C@@H](C)CN(C)[C@H](C)[C@@H](O)[C@]1(C)O | 64 (≈ 59.2 µM) | 64 (≈ 59.2 µM) | ≤ 0.125 | – | 2 (≈ 1.85 µM) | 1 (≈ 0.926 µM) | ≤ 0.125 | 1 (≈ 0.926 µM) | 4 (≈ 3.7 µM) | – | 2 (≈ 1.85 µM) | ≥ 64 | 1 (≈ 0.926 µM) | 32 (≈ 29.6 µM)
3 | CC[C@H]1OC(=O)[C@H](C)[C@@H](O[C@H]2C[C@@](C)(OC)[C@@H](OCCNCCOCCNc3cc4c(cc3F)c(=O)c(C(=O)O)cn4C3CC3)[C@H](C)O2)[C@H](C)[C@@H](O[C@@H]2O[C@H](C)C[C@H](N(C)C)[C@H]2O)[C@](C)(O)C[C@@H](C)CN(C)[C@H](C)[C@@H](O)[C@]1(C)O | > 64 | 64 (≈ 56.9 µM) | ≤ 0.125 | – | 8 (≈ 7.11 µM) | 1 (≈ 0.889 µM) | ≤ 0.125 | 8 (≈ 7.11 µM) | 8 (≈ 7.11 µM) | – | 8 (≈ 7.11 µM) | ≥ 64 | 2 (≈ 1.78 µM) | 2 (≈ 1.78 µM)
4 | CC[C@H]1OC(=O)[C@H](C)[C@@H](O[C@H]2C[C@@](C)(OC)[C@@H](OCCNCCOCCOCCNc3cc4c(=O)c(C(=O)O)cn(C5CC5)c4cc3Cl)[C@H](C)O2)[C@H](C)[C@@H](O[C@@H]2O[C@H](C)C[C@H](N(C)C)[C@H]2O)[C@](C)(O)C[C@@H](C)CN(C)[C@H](C)[C@@H](O)[C@]1(C)O | 32 (≈ 27 µM) | 64 (≈ 54 µM) | ≤ 0.125 | – | 1 (≈ 0.844 µM) | 2 (≈ 1.69 µM) | ≤ 0.125 | 1 (≈ 0.844 µM) | 4 (≈ 3.38 µM) | – | 4 (≈ 3.38 µM) | ≥ 64 | 2 (≈ 1.69 µM) | 64 (≈ 54 µM)
5 | CC[C@H]1OC(=O)[C@H](C)[C@@H](O[C@H]2C[C@@](C)(OC)[C@@H](OCCCC(=O)NCCNc3cc4c(=O)c(C(=O)O)cn(C5CC5)c4cc3Cl)[C@H](C)O2)[C@H](C)[C@@H](O[C@@H]2O[C@H](C)C[C@H](N(C)C)[C@H]2O)[C@](C)(O)C[C@@H](C)CN(C)[C@H](C)[C@@H](O)[C@]1(C)O | 64 (≈ 56.2 µM) | 32 (≈ 28.1 µM) | 0.5 (≈ 0.439 µM) | 0.25 (≈ 0.22 µM) | 4 (≈ 3.51 µM) | 2 (≈ 1.76 µM) | ≤ 0.125 | 4 (≈ 3.51 µM) | 8 (≈ 7.02 µM) | ≤ 0.125 | 4 (≈ 3.51 µM) | ≥ 64 | 2 (≈ 1.76 µM) | 0.5 (≈ 0.439 µM)
6 | CC[C@H]1OC(=O)[C@H](C)[C@@H](O[C@H]2C[C@@](C)(OC)[C@@H](OCCCC(=O)NCCOCCNc3cc4c(=O)c(C(=O)O)cn(C5CC5)c4cc3Cl)[C@H](C)O2)[C@H](C)[C@@H](O[C@@H]2O[C@H](C)C[C@H](N(C)C)[C@H]2O)[C@](C)(O)C[C@@H](C)CN(C)[C@H](C)[C@@H](O)[C@]1(C)O | 64 (≈ 54.1 µM) | 64 (≈ 54.1 µM) | ≤ 0.125 | – | 8 (≈ 6.76 µM) | 1 (≈ 0.845 µM) | ≤ 0.125 | 4 (≈ 3.38 µM) | 4 (≈ 3.38 µM) | 0.25 (≈ 0.211 µM) | 2 (≈ 1.69 µM) | ≥ 64 | 2 (≈ 1.69 µM) | 4 (≈ 3.38 µM)
7 | CC[C@H]1OC(=O)[C@H](C)C(=O)[C@H](C)[C@@H](O[C@@H]2O[C@H](C)C[C@H](N(C)C)[C@H]2O)[C@](C)(OCC=Cc2cnc3ccccc3c2)C[C@@H](C)C(=O)[C@H](C)[C@H]2NC(=O)O[C@@]21C [CETHROMYCIN] | > 64 | 0.25 (≈ 0.326 µM) | ≤ 0.125 | – | 0.25 (≈ 0.326 µM) | – | ≤ 0.125 | ≤ 0.125 | 1 (≈ 1.31 µM) | – | ≤ 0.125 | ≥ 64 | 1 (≈ 1.31 µM) | –
